From ChEMBL document CHEMBL3352635 (Bioorg Med Chem Lett, 2014)
Activity calls are given as the source filed them. No cut-off for these calls is given here.

Experiments:
[1] = AUC in Sprague-Dawley rat at 44.83 mg/kg, po; type: ADME, organism-based; set-up: dose 44.83 mg/kg, route oral; conditions: plasma
Summary of the method: (§1)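 Plasma parent-drug concentration followed over time up to 8 h. AUC in µg*h/mL from the concentration–time profile. Cmax and Tmax taken from the profile.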

Rattus norvegicus [2] = test: Toxicity in rat assessed as gastric lesion and ulcer area at 200 mg/kg, po after 5 hrs; type: organism-based, Stomach; set-up: dose 200 mg/kg, route oral; conditions: in vivo
Rattus norvegicus [3] = test: Antiplatelet activity in Sprague-Dawley rat assessed as inhibition of TXB2 formation at 30 mg/kg, po od after 7 days by EIA relative to vehicle-treated control; type: functional; conditions: 168 h
Summary of the method: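 Sprague–Dawley rats dosed orally once daily for 7 days with aspirin 30 mg/kg or prodrug 44.82 mg/kg (equimolar), with vehicle 1 ml/kg as control. Serum TXB2 levels estimated. Inhibition expressed as % reduction versus vehicle.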

[4] = AUC in Wistar rat at 30 mg/kg, po; type: ADME, organism-based; set-up: dose 30 mg/kg, route oral; conditions: plasma
Summary of the method: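 Single oral dosing in Wistar rats to compare […]. Aspirin at 30 mg/kg or the prodrug at 44.83 mg/kg (equimolar to 30 mg/kg aspirin). Plasma aspirin measured over time. AUC in µg*h/mL.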

[5] = AUC in Sprague-Dawley rat at 30 mg/kg, po; type: ADME, organism-based; set-up: dose 30 mg/kg, route oral; conditions: plasma; summary of the method: as §1
[6] = Half life in simulated gastric fluid at pH 1.2 by HPLC analysis; type: ADME
Summary of the method: (§2)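 Compounds incubated at 37 °C in simulated gastric fluid (pH 1.2), simulated intestinal fluid (pH 6.8) or 100% human plasma for up to 180 min. […] Half-life estimated from the decay.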

[7] = Metabolic stability in simulated gastric fluid assessed as compound remaining at pH 1.2 after 10 mins by HPLC analysis; type: ADME; conditions: read-out: Stability; summary of the method: as §2
[8] = Metabolic stability in simulated gastric fluid assessed as compound remaining at pH 1.2 after 15 mins by HPLC analysis; type: ADME; conditions: read-out: Stability; summary of the method: as §2
[9] = Metabolic stability in simulated gastric fluid assessed as compound remaining at pH 1.2 after 30 mins by HPLC analysis; type: ADME; conditions: read-out: Stability; summary of the method: as §2
[10] = Metabolic stability in simulated gastric fluid assessed as compound remaining at pH 1.2 after 180 mins by HPLC analysis; type: ADME; conditions: read-out: Stability; summary of the method: as §2
[11] = Metabolic stability in simulated gastric fluid assessed as compound remaining at pH 1.2 after 60 mins by HPLC analysis; type: ADME; conditions: read-out: Stability; summary of the method: as §2
[12] = Metabolic stability in simulated gastric fluid assessed as compound remaining at pH 1.2 after 120 mins by HPLC analysis; type: ADME; conditions: read-out: Stability; summary of the method: as §2
[13] = Metabolic stability in simulated gastric fluid assessed as compound remaining at pH 1.2 measured immediately by HPLC analysis; type: ADME; conditions: read-out: Stability; summary of the method: as §2
[14] = Metabolic stability in simulated gastric fluid assessed as compound remaining at pH 1.2 after 5 mins by HPLC analysis; type: ADME; conditions: read-out: Stability; summary of the method: as §2
Rattus norvegicus [15] = test: Toxicity in rat assessed as gastric lesion and ulcer area at 138.67 mg/kg, po after 5 hrs; type: organism-based, Stomach; set-up: dose 138.67 mg/kg, route oral; conditions: in vivo
[16] = Stability of the compound assessed as compound remaining at RT after 25 days; type: physicochemical; conditions: read-out: Drug metabolism
Summary of the method: (§3)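 Solid-state storage stability at room temperature and at 50 °C, followed for up to 1 month (25 days for one compound). Remaining compound measured, along with the amounts of parent drug and salicylic acid generated.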

Rattus norvegicus [17] = test: Antiinflammatory activity in Sprague-Dawley rat assessed as plasma nitrate/nitrite AUC at 41.60 mg/kg, po by Griess assay (reference value: 371.1 uM.h); type: functional, organism-based; set-up: dose 41.6 mg/kg
Summary of the method: (§4)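 Sprague–Dawley rats given compounds orally, with vehicle-dosed controls. […] Plasma nitrate/nitrite (NOx) measured by the Griess method as an indirect measure of NO released, over 8 h (sampling included 1, 2, 4 and 6 h). Plasma nitrate/nitrite AUC in µM*h.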

Rattus norvegicus [18] = test: Antiinflammatory activity in Sprague-Dawley rat assessed as plasma nitrate/nitrite at 41.60 mg/kg, po after 2 hrs; type: functional; conditions: dose 41.6 mg/kg; summary of the method: as §4
Rattus norvegicus [19] = test: Antiinflammatory activity in Sprague-Dawley rat assessed as plasma nitrate/nitrite at 41.60 mg/kg, po after 1 hr; type: functional; conditions: dose 41.6 mg/kg; summary of the method: as §4
Rattus norvegicus [20] = test: Antiinflammatory activity in Sprague-Dawley rat assessed as plasma nitrate/nitrite at 41.60 mg/kg, po after 6 hrs relative to control; type: functional, organism-based; set-up: dose 41.6 mg/kg; summary of the method: as §4
[21] = Stability of the compound assessed as compound remaining at 50 degC measured immediately; type: physicochemical; conditions: read-out: Stability; summary of the method: as §3
Rattus norvegicus [22] = test: Antiinflammatory activity in Sprague-Dawley rat assessed as plasma nitrate/nitrite at 41.60 mg/kg, po after 4 hrs; type: functional, organism-based; set-up: dose 41.6 mg/kg; summary of the method: as §4
[23] = Stability of the compound assessed as compound remaining at RT measured immediately; type: physicochemical; conditions: read-out: Stability; summary of the method: as §3
[24] = Stability of the compound assessed as compound remaining at 50 degC after 25 days; type: physicochemical; conditions: read-out: Drug metabolism; summary of the method: as §3

SMILES | half-life [6] | remaining at 10 min [7] | remaining at 0.25 h [8] | remaining at 0.5 h [9] | remaining at 3 h [10] | remaining at 1 h [11] | remaining at 2 h [12] | remaining at 0 min [13] | remaining at 5 min [14] | other results
CCCC(OC(=O)c1ccccc1OC(C)=O)O[N+](=O)[O-] (stereo not given) | – | – | – | – | – | – | – | – | – | AUC [1]: 73500 ng·h/mL
CC(=O)Oc1ccccc1C(=O)O [ASPIRIN] | – | – | – | – | – | – | – | – | – | Activity (Rattus norvegicus [2]): 93 mm2; inhibition in vivo at 30 mg/kg (Rattus norvegicus [3]): 76%; AUC [4]: 437000 ng·h/mL; AUC [5]: 91100 ng·h/mL

Further lines, with some results ahead:

half-life [6] | remaining at 10 min [7] | remaining at 0.25 h [8] | remaining at 0.5 h [9] | remaining at 3 h [10] | remaining at 1 h [11] | remaining at 2 h [12] | remaining at 0 min [13] | remaining at 5 min [14] | SMILES | other results
< 3 h | 94% | 83% | 83% | 39% | 75% | 58% | 100% | 96% | CCCC(OC(=O)[C@@H](C)c1ccc2cc(OC)ccc2c1)O[N+](=O)[O-] (stereo not given in full) | –
< 0.5 h | 75% | 65% | 33% | – | 0% | – | 100% | 85% | COc1ccc2cc([C@H](C)C(=O)OC(C)O[N+](=O)[O-])ccc2c1 (stereo not given in full) | Activity (Rattus norvegicus [15]): 39 mm2; remaining at 600 h [16]: 98.9%; AUC (Rattus norvegicus [17]): 687 µM·h; Activity (Rattus norvegicus [18]): 120 µM; Activity (Rattus norvegicus [19]): 150 µM; Activity (Rattus norvegicus [20]): inactive; remaining at 0 days [21]: 99.1%; Activity (Rattus norvegicus [22]): inactive; remaining at 0 days [23]: 99.1%; remaining at 600 h [24]: 99%
1 h | 90% | 74% | 62% | 7% | 51% | 39% | 100% | 94% | CCC(OC(=O)[C@@H](C)c1ccc2cc(OC)ccc2c1)O[N+](=O)[O-] (stereo not given in full) | –
